Data taken from ChEMBL document CHEMBL1649382, “Synthesis and in vitro anticancer evaluation of some novel hexahydroquinoline derivatives having a benzenesulfonamide moiety” (Eur J Med Chem, 2011).
In brackets after ≈: the same amount, converted by molar mass.

Assays:
[1] = Cytotoxicity against mouse EAC assessed as non-viable cells at 100 ug/ml after 2 hrs by trypan blue exclusion test; type: functional, Ehrlich
Method in brief: (§1)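 Mouse EAC cells came from ascitic fluid by needle aspiration, at 2.5×10^6 per mL in RPMI-1640. Each tube held 0.8 mL medium (glutamine, fetal calf serum, streptomycin, penicillin), 0.1 mL compound dissolved in DMSO (stock 10–100 µg per mL) and 0.1 mL of cells, at 37 °C for 2 h. Trypan blue staining gave the percentage of non-viable cells, as the mean of three experiments ± SD.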

[2] = Cytotoxicity against mouse EAC assessed as non-viable cells at 50 ug/ml after 2 hrs by trypan blue exclusion test; type: functional, Ehrlich; method in brief: as §1
[3] = Cytotoxicity against mouse EAC assessed as non-viable cells at 25 ug/ml after 2 hrs by trypan blue exclusion test; type: functional, Ehrlich; method in brief: as §1
[4] = Cytotoxicity against mouse EAC assessed as non-viable cells at 10 ug/ml after 2 hrs by trypan blue exclusion test; type: functional, Ehrlich; method in brief: as §1
[5] = Cytotoxicity against mouse EAC assessed as non-viable cells after 2 hrs by trypan blue exclusion test; type: functional, cell-based; conditions: Ehrlich
Method in brief: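 EAC cells were aspirated from the ascitic fluid of preinoculated mice and suspended in RPMI-1640 at 2.5×10^6 per mL. Each tube held 0.8 mL supplemented medium, 0.1 mL of a DMSO solution (100, 50, 25 or 10 µg per mL DMSO) and 0.1 mL of cells, incubated 2 h at 37 °C. Non-viable cells were counted by trypan blue. The survival-versus-concentration curve gave IC50, the concentration causing 50% mortality.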

Compound `NS(=O)(=O)c1ccc(N2C3=C(C(=O)CCC3)C(c3ccc(Cl)cc3Cl)c3c2nc(-c2ccc(Br)cc2)[nH]c3=O)cc1` (stereo not given) has an Activity [1] of 100%, an Activity [2] of 60% and an Activity [3] of 50%. The Activity [4] was 20% and the IC50 [5] was 25 µg/mL (≈ 37.2 µM).
In the case of `NS(=O)(=O)c1ccc(N2C3=C(C(=O)CCC3)C(c3ccc(Cl)cc3Cl)c3c2nc(CCl)[nH]c3=O)cc1` (stereo not given), the Activity [1] is reported as 40%, the Activity [2] is reported as 35% and the Activity [3] is reported as 30%. The Activity [4] was 30% and the IC50 [5] was greater than 100 µg/mL.
`Cc1ccc(C(=O)NC2=C(C#N)C(c3ccc(Cl)cc3Cl)C3=C(CCCC3=O)N2c2ccc(S(N)(=O)=O)cc2)cc1` (stereo not given) showed an Activity [1] of 40%, an Activity [2] of 40% and an Activity [3] of 30%. It also gave an Activity [4] of 20% and an IC50 [5] greater than 100 µg/mL.
In the case of `CC(Cl)CC(=O)NC1=C(C#N)C(c2ccc(Cl)cc2Cl)C2=C(CCCC2=O)N1c1ccc(S(N)(=O)=O)cc1` (stereo not given), the Activity [1] is reported as 60%, the Activity [2] is reported as 55% and the Activity [3] is reported as 50%. The Activity [4] was 20% and the IC50 [5] was 25 µg/mL (≈ 42.1 µM).
Compound `CC(Cl)Cc1nc2c(c(=O)[nH]1)C(c1ccc(Cl)cc1Cl)C1=C(CCCC1=O)N2c1ccc(S(N)(=O)=O)cc1` (stereo not given) has an Activity [1] of 60%, an Activity [2] of 40% and an Activity [3] of 40%. The Activity [4] was 30% and the IC50 [5] was greater than 100 µg/mL.
In the case of `N#CC1=C(NC(=O)c2ccccc2)N(c2ccc(S(N)(=O)=O)cc2)C2=C(C(=O)CCC2)C1c1ccc(Cl)cc1Cl` (stereo not given), the Activity [1] is reported as 75%, the Activity [2] is reported as 70% and the Activity [3] is reported as 60%. It also gave an Activity [4] of 50% and an IC50 [5] of 10 µg/mL (≈ 16.8 µM).
With `Cc1nc2c(c(=S)[nH]1)C(c1ccc(Cl)cc1Cl)C1=C(CCCC1=O)N2c1ccc(S(N)(=O)=O)cc1` (stereo not given) the Activity [1] was 60%, the Activity [2] was 40% and the Activity [3] was 40%. It also gave an Activity [4] of 30% and an IC50 [5] greater than 100 µg/mL.
In the case of `N#CC1=C(N)N(c2ccc(S(N)(=O)=O)cc2)C2=C(C(=O)CCC2)C1c1ccc(Cl)cc1Cl` (stereo not given), the Activity [1] is reported as 95%, the Activity [2] is reported as 65% and the Activity [3] is reported as 50%. It also gave an Activity [4] of 40% and an IC50 [5] of 25 µg/mL (≈ 51.1 µM).
With `COc1cccc2c1C(=O)c1c(O)c3c(c(O)c1C2=O)C[C@@](O)(C(=O)CO)C[C@@H]3O[C@H]1C[C@H](N)[C@H](O)[C@H](C)O1` [DOXORUBICIN] the Activity [1] was 100%, the Activity [2] was 68% and the Activity [3] was 32%. The Activity [4] was 19% and the IC50 [5] was 38 µg/mL (≈ 69.9 µM).
`CN(C)c1ccc(/C=N/C2=C(C#N)C(c3ccc(Cl)cc3Cl)C3=C(CCCC3=O)N2c2ccc(S(N)(=O)=O)cc2)cc1` (stereo not given) gave an Activity [1] of 40%, an Activity [2] of 30% and an Activity [3] of 30%. The Activity [4] was 10% and the IC50 [5] was greater than 100 µg/mL.
Compound `NS(=O)(=O)c1ccc(N2C3=C(C(=O)CCC3)C(c3ccc(Cl)cc3Cl)c3c2nc(C2CC2)[nH]c3=O)cc1` (stereo not given) has an Activity [1] of 60%, an Activity [2] of 52% and an Activity [3] of 44%. It also gave an Activity [4] of 27% and an IC50 [5] of 56 µg/mL (≈ 100 µM).
Work on `NC1=C(C(=O)O)C(c2ccc(Cl)cc2Cl)C2=C(CCCC2=O)N1c1ccc(S(N)(=O)=O)cc1` (stereo not given) yielded an Activity [1] of 60%, an Activity [2] of 10% and an Activity [3] of 0%. The Activity [4] was 0% and the IC50 [5] was greater than 100 µg/mL.
Work on `NC(=O)C1=C(N)N(c2ccc(S(N)(=O)=O)cc2)C2=C(C(=O)CCC2)C1c1ccc(Cl)cc1Cl` (stereo not given) yielded an Activity [1] of 45%, an Activity [2] of 40% and an Activity [3] of 30%. The Activity [4] was 30% and the IC50 [5] was greater than 100 µg/mL.
`CCO/C=N/C1=C(C#N)C(c2ccc(Cl)cc2Cl)C2=C(CCCC2=O)N1c1ccc(S(N)(=O)=O)cc1` (stereo not given) gave an Activity [1] of 40%, an Activity [2] of 35% and an Activity [3] of 30%. The Activity [4] was 30% and the IC50 [5] was greater than 100 µg/mL.
`Cc1ccc(-c2nc3c(c(=O)[nH]2)C(c2ccc(Cl)cc2Cl)C2=C(CCCC2=O)N3c2ccc(S(N)(=O)=O)cc2)cc1` (stereo not given) gave an Activity [1] of 60%, an Activity [2] of 55% and an Activity [3] of 55%. The Activity [4] was 30% and the IC50 [5] was 28 µg/mL (≈ 46.1 µM).
Work on `CN(C)c1ccc(/C=C/C=N/C2=C(C#N)C(c3ccc(Cl)cc3Cl)C3=C(CCCC3=O)N2c2ccc(S(N)(=O)=O)cc2)cc1` (stereo not given) yielded an Activity [1] of 20%, an Activity [2] of 20% and an Activity [3] of 20%. It also gave an Activity [4] of 10% and an IC50 [5] greater than 100 µg/mL.
With `N#CC1=C(/N=C/c2ccc([N+](=O)[O-])cc2[N+](=O)[O-])N(c2ccc(S(N)(=O)=O)cc2)C2=C(C(=O)CCC2)C1c1ccc(Cl)cc1Cl` (stereo not given) the Activity [1] was 20%, the Activity [2] was 20% and the Activity [3] was 20%. The Activity [4] was 10% and the IC50 [5] was greater than 100 µg/mL.
Work on `N#CC1=C(NC(=O)c2ccc([N+](=O)[O-])cc2)N(c2ccc(S(N)(=O)=O)cc2)C2=C(C(=O)CCC2)C1c1ccc(Cl)cc1Cl` (stereo not given) yielded an Activity [1] of 70%, an Activity [2] of 50% and an Activity [3] of 40%. It also gave an Activity [4] of 40% and an IC50 [5] of 50 µg/mL (≈ 78.3 µM).
Work on `CC(=O)CC(=O)NC1=C(C#N)C(c2ccc(Cl)cc2Cl)C2=C(CCCC2=O)N1c1ccc(S(N)(=O)=O)cc1` (stereo not given) yielded an Activity [1] of 80%, an Activity [2] of 60% and an Activity [3] of 44%. It also gave an Activity [4] of 40% and an IC50 [5] of 64 µg/mL (≈ 112 µM).
With `N#CC1=C(NC(=O)/C=C/c2ccccc2)N(c2ccc(S(N)(=O)=O)cc2)C2=C(C(=O)CCC2)C1c1ccc(Cl)cc1Cl` (stereo not given) the Activity [1] was 45%, the Activity [2] was 40% and the Activity [3] was 30%. It also gave an Activity [4] of 30% and an IC50 [5] greater than 100 µg/mL.
In the case of `COc1cc(C(=O)NC2=C(C#N)C(c3ccc(Cl)cc3Cl)C3=C(CCCC3=O)N2c2ccc(S(N)(=O)=O)cc2)cc(OC)c1OC` (stereo not given), the Activity [1] is reported as 95%, the Activity [2] is reported as 95% and the Activity [3] is reported as 20%. It also gave an Activity [4] of 0% and an IC50 [5] of 60 µg/mL (≈ 87.8 µM).
Compound `NS(=O)(=O)c1ccc(N2C3=C(C(=O)CCC3)C(c3ccc(Cl)cc3Cl)c3c2nc(-c2ccccc2)[nH]c3=O)cc1` (stereo not given) has an Activity [1] of 60%, an Activity [2] of 10% and an Activity [3] of 0%. It also gave an Activity [4] of 0% and an IC50 [5] greater than 100 µg/mL.
With `N#CC1=C(NC(=O)C2CC2)N(c2ccc(S(N)(=O)=O)cc2)C2=C(C(=O)CCC2)C1c1ccc(Cl)cc1Cl` (stereo not given) the Activity [1] was 60%, the Activity [2] was 40% and the Activity [3] was 40%. The Activity [4] was 20% and the IC50 [5] was 75 µg/mL (≈ 135 µM).
